Source: ChEMBL document CHEMBL4002602, “Design, Synthesis of Novel, Potent, Selective, Orally Bioavailable Adenosine A2A Receptor Antagonists and Their Biological Evaluation” (J Med Chem, 2017)
Converted amounts (≈) assume the structure as drawn.

Assays:
Adenosine receptor A2a [1] = biological target: T1, Adenosine receptor A2a (Homo sapiens, UniProt P29274); assay: Displacement of [3H]ZM241385 from human adenosine A2A receptor expressed in HEK293 cell membranes measured after 90 mins
Outline: (§1)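 Competition binding on membranes from HEK-293 cells overexpressing human A1, A2A, A2B or A3, washed with ADA. Radioligands: [3H]-DPCPX 1 nM (A1), [3H]ZM241385 1 nM (A2A), [3H]-MRS-1754 1.6 nM (A2B), [3H]-HEMADO 2 nM (A3). Buffer was 50 mM Tris with EDTA and ADA; MgCl2 10 mM for A2A/A3; A2B at pH 6.5 with 5 mM MgCl2. Incubation 90 min at room temperature, then filtration. Nonspecific binding defined by NECA 100 μM. Ki values: mean of two experiments, triplicate points.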

Liver = assay: Metabolic stability in human liver microsomes assessed as metabolic rate at 1 uM preincubated for 5 mins followed by addition of NADPH measured after 3 to 30 mins by LC-MS/MS analysis; type: ADME, microsome
Adenosine receptor A1 = biological target: T2, Adenosine receptor A1 (Homo sapiens, UniProt P30542); assay: Displacement of [3H]-DPCPX from human adenosine A1 receptor expressed in HEK293 cell membranes measured after 90 mins; outline: as §1
T2 sequence (P30542 whole entry): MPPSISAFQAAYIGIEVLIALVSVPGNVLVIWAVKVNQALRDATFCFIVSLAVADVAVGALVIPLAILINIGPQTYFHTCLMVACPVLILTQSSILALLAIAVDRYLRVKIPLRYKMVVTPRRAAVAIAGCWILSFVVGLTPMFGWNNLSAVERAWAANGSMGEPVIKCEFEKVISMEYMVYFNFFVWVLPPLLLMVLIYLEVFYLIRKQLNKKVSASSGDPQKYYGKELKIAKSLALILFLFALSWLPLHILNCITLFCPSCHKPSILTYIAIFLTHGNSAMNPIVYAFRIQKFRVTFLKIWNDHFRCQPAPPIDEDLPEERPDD

hERG (KCNH2) [2] = biological target: T3, hERG (KCNH2) (Homo sapiens, UniProt Q12809); assay: Inhibition of [3H]-astemizole binding to human ERG at 10 uM after 2 hrs by liquid scintillation counting method relative to control; settings: probe [3H]-astemizole
T3 sequence (Q12809 whole entry): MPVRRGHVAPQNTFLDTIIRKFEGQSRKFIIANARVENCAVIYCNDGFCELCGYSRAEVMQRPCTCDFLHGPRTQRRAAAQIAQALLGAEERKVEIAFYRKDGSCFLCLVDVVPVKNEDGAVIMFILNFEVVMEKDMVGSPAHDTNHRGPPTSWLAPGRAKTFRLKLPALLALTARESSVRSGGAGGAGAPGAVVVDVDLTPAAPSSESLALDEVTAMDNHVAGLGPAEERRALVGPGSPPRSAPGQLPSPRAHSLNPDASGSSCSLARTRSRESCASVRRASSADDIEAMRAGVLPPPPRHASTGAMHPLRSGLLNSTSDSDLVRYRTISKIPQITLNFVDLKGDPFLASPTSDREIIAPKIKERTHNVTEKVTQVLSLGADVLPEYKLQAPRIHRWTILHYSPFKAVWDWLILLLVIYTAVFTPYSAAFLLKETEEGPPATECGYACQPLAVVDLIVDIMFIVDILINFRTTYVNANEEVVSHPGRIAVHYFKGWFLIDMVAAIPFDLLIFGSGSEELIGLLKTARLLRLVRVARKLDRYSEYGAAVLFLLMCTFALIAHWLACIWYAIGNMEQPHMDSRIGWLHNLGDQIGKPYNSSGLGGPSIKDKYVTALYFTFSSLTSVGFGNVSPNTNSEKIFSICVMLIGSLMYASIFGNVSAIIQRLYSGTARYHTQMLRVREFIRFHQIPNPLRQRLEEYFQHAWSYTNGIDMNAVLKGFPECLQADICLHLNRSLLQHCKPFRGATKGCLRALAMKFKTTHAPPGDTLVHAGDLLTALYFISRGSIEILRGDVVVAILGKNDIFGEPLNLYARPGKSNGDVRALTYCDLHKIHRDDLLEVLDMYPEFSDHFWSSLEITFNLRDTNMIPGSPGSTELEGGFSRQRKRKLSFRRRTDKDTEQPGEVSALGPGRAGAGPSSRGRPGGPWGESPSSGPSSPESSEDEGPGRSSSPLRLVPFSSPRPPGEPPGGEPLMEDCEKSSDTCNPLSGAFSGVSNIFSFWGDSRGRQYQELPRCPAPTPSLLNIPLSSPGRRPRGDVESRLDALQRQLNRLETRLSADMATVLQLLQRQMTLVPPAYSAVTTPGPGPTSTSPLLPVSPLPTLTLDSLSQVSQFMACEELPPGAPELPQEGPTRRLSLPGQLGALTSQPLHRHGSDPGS

hERG (KCNH2) [3] = biological target: T3, hERG (KCNH2); assay: Inhibition of [3H]-astemizole binding to human ERG at 30 uM after 2 hrs by liquid scintillation counting method relative to control; settings: probe [3H]-astemizole
[4] = Cmax in Wistar rat at 10 mg/kg administered via oral gavage by LC/MS/MS analysis; type: ADME, organism-based; set-up: dose 10 mg/kg, route oral; settings: in vivo
Outline: (§2)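 Fasted male Wistar rats given 10 mg/kg PO as a suspension in 1% Tween 80, 0.5% w/v NaCMC. Serial plasma sampling (K2EDTA) at 0.25–24 h, acetonitrile precipitation, LC/MS/MS. Non-compartmental analysis per animal; bioavailability calculated against the 3 mg/kg IV group; mean of n=4.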

[5] = AUC (0 to t) in Wistar rat at 3 mg/kg, iv by LC/MS/MS analysis; type: ADME, organism-based; settings: in vivo
Outline: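 Overnight-fasted male Wistar rats received a 3 mg/kg tail-vein solution (0.6 mg/mL, 5 mL/kg). Vehicle was 10% NMP with PEG300, Cremophor EL and/or HPβ-CD in 0.1 M acetate buffer, pH 4.2; co-solvents varied by compound. Serial K2EDTA blood samples (n=3/time point) taken 0.008–24 h. Plasma measured by LC/MS/MS; non-compartmental AUC0-t per animal.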

[6] = Elimination half-life in Wistar rat at 3 mg/kg, iv by LC/MS/MS analysis; type: ADME, organism-based; settings: in vivo, read-out: beta t1/2 (converted)
Outline: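 Male Wistar rats (230 ± 15 g), fasted overnight, given 3 mg/kg IV via tail vein as a solution (0.6 mg/mL, 5 mL/kg) in NMP-based vehicles with acetate buffer pH 4.2. Serial plasma sampling (K2EDTA) from 0.008 to 24 h. Acetonitrile precipitation, then LC/MS/MS. Non-compartmental analysis per animal; mean of n=4.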

[7] = Oral bioavailability in Wistar rat at 10 mg/kg administered via gavage by LC/MS/MS analysis; type: ADME, organism-based; settings: in vivo; outline: as §2
[8] = Equilibrium aqueous solubility of the compound at pH 2.1 after 4 hrs; type: physicochemical; settings: aqueous medium
[9] = Equilibrium aqueous solubility of the compound at pH 4 after 4 hrs; type: physicochemical; settings: aqueous medium
[10] = Equilibrium aqueous solubility of the compound at pH 7.4 after 4 hrs; type: physicochemical; settings: aqueous medium
Adenosine receptor A2a [11] = biological target: T1, Adenosine receptor A2a; assay: Antagonist activity at human adenosine A2A receptor expressed in HEK293 cell membranes assessed as decrease in CGS-21680-induced cAMP level pretreated for 15 mins followed by agonist addition for 30 mins
[12] = biological target: T4, Adenosine receptor A3 (Homo sapiens) (UniProt P0DMS8); assay: Displacement of [3H]-HEMADO from human adenosine A3 receptor expressed in HEK293 cell membranes at 1 uM measured after 90 mins relative to control
T4 sequence (whole entry): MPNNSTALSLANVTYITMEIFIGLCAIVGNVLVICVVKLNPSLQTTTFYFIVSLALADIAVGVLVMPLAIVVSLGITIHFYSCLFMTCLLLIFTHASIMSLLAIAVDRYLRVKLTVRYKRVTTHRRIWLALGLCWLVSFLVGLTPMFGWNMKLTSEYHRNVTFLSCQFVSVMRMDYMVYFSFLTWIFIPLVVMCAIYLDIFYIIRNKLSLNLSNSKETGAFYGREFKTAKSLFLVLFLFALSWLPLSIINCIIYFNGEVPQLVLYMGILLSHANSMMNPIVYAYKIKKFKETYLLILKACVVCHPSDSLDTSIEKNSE

Cytochrome P450 1A2 = biological target: T5, Cytochrome P450 1A2 (Homo sapiens, UniProt P05177); assay: Inhibition of CYP1A2 in human liver microsomes at 5 to 25 uM using phenacetin as substrate preincubated for 5 mins with substrate followed by NADPH addition measured after 10 mins by LC-MS/MS analysis; type: ADME; settings: microsomes, 10 min, 25 µM
T5 sequence (P05177 whole entry): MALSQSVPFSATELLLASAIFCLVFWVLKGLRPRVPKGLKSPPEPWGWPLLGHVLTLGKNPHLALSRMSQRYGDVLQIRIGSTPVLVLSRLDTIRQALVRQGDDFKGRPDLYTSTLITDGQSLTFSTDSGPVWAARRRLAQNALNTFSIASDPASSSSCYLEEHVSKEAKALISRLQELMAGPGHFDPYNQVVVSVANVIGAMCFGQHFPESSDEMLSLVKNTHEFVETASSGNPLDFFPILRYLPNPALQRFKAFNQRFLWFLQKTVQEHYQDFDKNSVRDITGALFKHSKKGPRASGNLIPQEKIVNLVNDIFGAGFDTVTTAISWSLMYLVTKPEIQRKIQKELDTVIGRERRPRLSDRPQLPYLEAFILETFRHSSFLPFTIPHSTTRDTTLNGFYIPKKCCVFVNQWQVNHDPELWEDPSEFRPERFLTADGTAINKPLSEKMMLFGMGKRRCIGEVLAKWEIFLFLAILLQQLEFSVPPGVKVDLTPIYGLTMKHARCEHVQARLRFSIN

T1 sequence (P29274 whole entry): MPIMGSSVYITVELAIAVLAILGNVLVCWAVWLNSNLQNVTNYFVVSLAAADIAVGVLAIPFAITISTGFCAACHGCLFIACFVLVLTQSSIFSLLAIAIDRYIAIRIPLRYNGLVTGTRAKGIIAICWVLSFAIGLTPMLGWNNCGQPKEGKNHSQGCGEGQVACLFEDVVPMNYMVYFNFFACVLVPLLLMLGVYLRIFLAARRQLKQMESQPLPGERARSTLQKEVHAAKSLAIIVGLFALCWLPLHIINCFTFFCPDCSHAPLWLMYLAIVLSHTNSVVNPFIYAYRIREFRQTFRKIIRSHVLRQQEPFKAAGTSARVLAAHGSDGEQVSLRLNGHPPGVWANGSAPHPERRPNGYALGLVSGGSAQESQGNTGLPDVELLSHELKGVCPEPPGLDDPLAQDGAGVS

Ki (Adenosine receptor A2a [1]) [nM]	Drug metabolism (Liver) [nmol/min/mg]	Ki (Adenosine receptor A1) [nM]	Cmax [4] [nM]	AUC(0-t) [5] [µM·h]	half-life [6] [h]	bioavailability [7] [%]	solubility thermodynamic at 4 h [8] [µM]	solubility thermodynamic at 4 h [9] [µM]	solubility thermodynamic at 4 h [10] [µM]	Ki (Adenosine receptor A2a [11]) [nM]	inhibition [12] [%]	inhibition (INH) (Cytochrome P450 1A2)	Structure (SMILES)	inhibition at 2 h, 10 µM (hERG (KCNH2) [2]) [%]	inhibition at 2 h, 30 µM (hERG (KCNH2) [3]) [%]
2.1	0.03	1200	2020	2.7	2.4	61	1840 (≈ 848 µg/mL)	1810 (≈ 832 µg/mL)	1590 (≈ 731 µg/mL)	0.2	–	–	CCN(CC)C1CCC(C)(C(=O)Nc2nc3c(OC)ccc(N4CCOCC4)c3s2)CC1 (stereo not drawn)	13	18
13	0.02	5000	190	7.6	6.3	6	< 6	< 6	< 6	4.2	11	Not Active	COc1ccc(N2CCOCC2)c2sc(NC(=O)C(C)(C)Oc3ccc(F)cc3)nc12	< 5	–
3.4	< 0.04	500	1100	16.4	5.4	21.7	< 6	< 6	< 6	6.5	46	Not Active	COc1cnc(N2CCOCC2)c2sc(NC(=O)C(C)(C)Oc3ccc(F)cc3)nc12	< 10	< 10
8.6	< 0.04	2900	5400	3.7	0.6	63	139 (≈ 58.3 µg/mL)	111 (≈ 46.6 µg/mL)	114 (≈ 47.8 µg/mL)	0.25	–	–	COc1ccc(N2CCOCC2)c2sc(NC(=O)C3(C)CCC(C)(O)CC3)nc12 (stereo not drawn)	–	26
6.4	0.07	1100	1330	10.7	5.5	17	< 6	< 6	< 6	2.4	28	Not Active	COc1ccc(N2CCOCC2)c2sc(NC(=O)C(C)(C)Oc3ccc(F)c(F)c3)nc12	< 5	–
